Four compounds from ChEMBL document CHEMBL1154075, “Synthesis and biological evaluation of (11)C-labeled beta-galactosyl triazoles as potential PET tracers for in vivo LacZ reporter gene imaging” (Bioorg Med Chem, 2009) can be followed below.

In data set [1] the test system is Kidney. The data set can be described thus: Biodistribution in NMRI mouse kidney assessed per gram of tissue at 37 MBq/ml, iv after 2 mins. In kind it is ADME, organism-based. The following applies: in vivo. The gist of the method:
(§1)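 Male NMRI mice (35–45 g), isoflurane-anaesthetised (2.5% in O2), given 0.1 mL tracer at about 37 MBq/mL in 0.9% NaCl (ethanol <10%) via tail vein. Killed by decapitation at 2 or 60 min p.i., n = 4 per time point. Blood and organs weighed, gamma counted and background corrected. Expressed as %ID/g; blood mass taken as 7% of body mass. Mean ± SD.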

Data set [2] relates to HEK293. The data set is described as follows: Drug uptake in human HEK293 cells assessed as radioactivity after 30 mins. It counts as ADME, cell-based. The following applies: hek293, 0.5 h. A digest of the protocol:
(§2)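 293T cells were lentivirally transduced with LacZ or, as control, VZV-tk, and kept in DMEM/10% FCS with 1 µg/mL puromycin. 200,000 cells per well were seeded and used after 24 h. Cells received fresh medium with 1.1 MBq tracer per well for 30–120 min at 37 °C, 5% CO2. After ice-cold PBS washes, cells were lysed; lysate and supernatant were gamma counted. Result is % radioactivity in the cell fraction, triplicate means.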

Data set [3] concerns Kidney. The data set can be described thus: Biodistribution in NMRI mouse kidney assessed per gram of tissue at 37 MBq/ml, iv after 60 mins. The following applies: in vivo, 1 h. It counts as ADME, organism-based. The gist of the method: as §1
The nature of data set [4]: Biodistribution in NMRI mouse urine at 37 MBq/ml, iv after 2 mins. It counts as ADME, organism-based. Particulars: in vivo. A digest of the protocol: (§3)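 Male NMRI mice under isoflurane received 0.1 mL of about 37 MBq/mL tracer iv in saline (ethanol <10%). Decapitated at 2 or 60 min, n = 4 per time point. Radioactivity counted in a NaI(Tl) well counter and expressed as %ID, i.e. cpm in organ over total cpm recovered. Mean ± SD.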

In data set [5] the test system is Stomach. The data set is described as follows: Biodistribution in NMRI mouse stomach assessed per gram of tissue at 37 MBq/ml, iv after 2 mins. It counts as ADME, organism-based. Particulars: in vivo. The gist of the method:
as §1

Data set [6] deals with Stomach. The data set can be described thus: Biodistribution in NMRI mouse stomach assessed per gram of tissue at 37 MBq/ml, iv after 60 mins. In kind it is ADME, organism-based. Particulars: in vivo, 1 h. A digest of the protocol:
as §1

Data set [7] is described as follows: Biodistribution in NMRI mouse spleen + pancreas assessed per gram of tissue at 37 MBq/ml, iv after 60 mins. In kind it is ADME, organism-based. Particulars: in vivo, 1 h. A digest of the protocol:
as §1

Data set [8] in a line: Biodistribution in NMRI mouse carcass at 37 MBq/ml, iv after 2 mins. In kind it is ADME, organism-based. The following applies: in vivo. The gist of the method: as §3
Data set [9] concerns HEK293. The data set is described as follows: Drug uptake in human HEK293 cells assessed as radioactivity after 120 mins. In kind it is ADME, cell-based. The following applies: hek293, 2 h. The gist of the method: as §2
The subject of data set [10] is Liver. The data set is described as follows: Biodistribution in NMRI mouse liver assessed per gram of tissue at 37 MBq/ml, iv after 60 mins. It counts as ADME, organism-based. The following applies: in vivo, 1 h. The gist of the method: as §1
Data set [11] can be described thus: Biodistribution in NMRI mouse urine at 37 MBq/ml, iv after 60 mins. In kind it is ADME, organism-based. The following applies: in vivo, 1 h. A digest of the protocol:
as §3

Data set [12] is described as follows: Biodistribution in NMRI mouse carcass at 37 MBq/ml, iv after 60 mins. It counts as ADME, organism-based. Particulars: in vivo, 1 h. The gist of the method:
as §3

Data set [13] is described as follows: Octanol-phosphate buffer partition coefficient, log P of the compound. It counts as physicochemical. The gist of the method:
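About 555 kBq of purified tracer was added to 2 mL n-octanol and 2 mL 0.025 M sodium phosphate pH 7.4. The mixture was vortexed 2 min at room temperature and centrifuged 5 min at 1837 g. Aliquots of each phase were weighed and gamma counted. P was taken as cpm/mL in octanol over cpm/mL in buffer, after density correction. At least triplicate.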

The test system of a further data set is Plasma. The data set is described as follows: Metabolic stability in NMRI mouse plasma assessed as drug recovery at 18 MBq, iv after 30 mins by RP-HPLC. It counts as ADME, organism-based. The following applies: in vivo, 0.5 h. The gist of the method: (§4)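 NMRI mice under isoflurane received about 18 MBq tracer iv and were decapitated at 10 or 30 min, n = 2. Plasma was separated from heparinised blood by centrifugation; urine was taken at 30 min by bladder voiding and mixed with authentic compound. Both were analysed by gradient RP-HPLC, fractions gamma counted, and intact tracer was expressed as % of recovered radioactivity.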

Data set [14] has as its system Blood. The data set is described as follows: Biodistribution in NMRI mouse blood assessed per gram of tissue at 37 MBq/ml, iv after 2 mins. It counts as ADME, organism-based. The following applies: in vivo. The gist of the method:
as §1

The test system of a further data set is Brain. The data set is described as follows: Biodistribution in NMRI mouse brain assessed per gram of tissue at 37 MBq/ml, iv after 60 mins. It counts as ADME, organism-based. Particulars: in vivo, 1 h. The gist of the method: as §1
Data set [15] has as its system Liver. The data set is described as follows: Biodistribution in NMRI mouse liver assessed per gram of tissue at 37 MBq/ml, iv after 2 mins. In kind it is ADME, organism-based. The following applies: in vivo. The gist of the method: as §1
Data set [16] is described as follows: Metabolic stability in NMRI mouse urine assessed as drug recovery at 18 MBq, iv after 30 mins by RP-HPLC. It counts as ADME, organism-based. Particulars: in vivo, 0.5 h. The gist of the method: as §4
For data set [17], the system named is Blood. The data set is described as follows: Biodistribution in NMRI mouse blood assessed per gram of tissue at 37 MBq/ml, iv after 60 mins. In kind it is ADME, organism-based. Particulars: in vivo, 1 h. The gist of the method:
as §1

In data set [18] the target is Beta-galactosidase (Escherichia coli) (UniProt Q8VNN2). The data set is described as follows: Inhibition of Escherichia coli beta-galactosidase assessed as substrate hydrolysis at 1 mg/ml after 15 mins by competitive binding assay in presence of ONPG. Set-up: scale not given: the % may be the effect or the level left. The following applies: tested as the 11C-labelled form. A digest of the protocol:
(§5)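 E. coli β-gal (10 U, 149 U/mg) was incubated at 37 °C with 1 mg/mL triazole in HEPES pH 7.0 (120 mM) containing 4 mM MgSO4 and 180 mM NaCl. ONPG (1 mg in 1 mL HEPES solution) was then added. Samples taken 15 and 90 min later were analysed by RP-HPLC with UV detection.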

For data set [19] the target is unchanged. The data set can be described thus: Inhibition of Escherichia coli beta-galactosidase assessed as substrate hydrolysis at 1 mg/ml after 90 mins by competitive binding assay in presence of ONPG. The following applies: tested as the 11C-labelled form. Set-up: scale not given: the % may be the effect or the level left. The gist of the method: as §5
Data set [20] has as its target Beta-galactosidase (Escherichia coli) (UniProt P00722). The data set can be described thus: Inhibition of beta-galactosidase.

Values joined by “and” are separate entries in the source; they are usually repeats but may differ in a detail not shown here. Equal values may be shown once.

Sequence of Beta-galactosidase (Escherichia coli) (UniProt Q8VNN2) (Q8VNN2 whole entry, looked up): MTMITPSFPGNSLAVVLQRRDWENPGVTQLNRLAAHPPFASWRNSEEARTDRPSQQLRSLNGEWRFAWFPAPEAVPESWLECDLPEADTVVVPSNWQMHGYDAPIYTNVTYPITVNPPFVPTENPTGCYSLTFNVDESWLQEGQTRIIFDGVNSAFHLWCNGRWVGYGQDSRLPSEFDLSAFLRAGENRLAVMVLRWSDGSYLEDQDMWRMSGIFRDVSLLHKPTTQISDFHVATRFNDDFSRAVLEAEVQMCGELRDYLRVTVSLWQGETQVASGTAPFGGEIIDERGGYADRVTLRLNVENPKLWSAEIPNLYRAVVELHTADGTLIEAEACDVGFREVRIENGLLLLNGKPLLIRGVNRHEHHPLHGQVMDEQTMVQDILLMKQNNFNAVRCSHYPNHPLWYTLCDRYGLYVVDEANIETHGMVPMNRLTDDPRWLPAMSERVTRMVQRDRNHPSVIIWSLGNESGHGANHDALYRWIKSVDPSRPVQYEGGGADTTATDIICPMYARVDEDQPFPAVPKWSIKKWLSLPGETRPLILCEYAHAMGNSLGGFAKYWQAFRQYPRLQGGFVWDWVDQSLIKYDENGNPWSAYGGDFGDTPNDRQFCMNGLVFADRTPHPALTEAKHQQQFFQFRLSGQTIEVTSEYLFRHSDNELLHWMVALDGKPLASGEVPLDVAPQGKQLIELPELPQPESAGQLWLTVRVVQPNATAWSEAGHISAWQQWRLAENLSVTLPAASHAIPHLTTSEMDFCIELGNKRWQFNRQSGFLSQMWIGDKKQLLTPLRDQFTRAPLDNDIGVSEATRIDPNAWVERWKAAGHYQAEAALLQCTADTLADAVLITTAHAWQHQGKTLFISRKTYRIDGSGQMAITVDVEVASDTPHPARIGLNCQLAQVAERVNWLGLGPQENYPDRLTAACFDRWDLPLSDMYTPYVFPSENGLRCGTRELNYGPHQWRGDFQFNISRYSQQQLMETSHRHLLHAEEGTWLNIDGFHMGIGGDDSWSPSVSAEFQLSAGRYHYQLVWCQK
Sequence of Beta-galactosidase (Escherichia coli) (UniProt P00722) (P00722 whole entry, looked up): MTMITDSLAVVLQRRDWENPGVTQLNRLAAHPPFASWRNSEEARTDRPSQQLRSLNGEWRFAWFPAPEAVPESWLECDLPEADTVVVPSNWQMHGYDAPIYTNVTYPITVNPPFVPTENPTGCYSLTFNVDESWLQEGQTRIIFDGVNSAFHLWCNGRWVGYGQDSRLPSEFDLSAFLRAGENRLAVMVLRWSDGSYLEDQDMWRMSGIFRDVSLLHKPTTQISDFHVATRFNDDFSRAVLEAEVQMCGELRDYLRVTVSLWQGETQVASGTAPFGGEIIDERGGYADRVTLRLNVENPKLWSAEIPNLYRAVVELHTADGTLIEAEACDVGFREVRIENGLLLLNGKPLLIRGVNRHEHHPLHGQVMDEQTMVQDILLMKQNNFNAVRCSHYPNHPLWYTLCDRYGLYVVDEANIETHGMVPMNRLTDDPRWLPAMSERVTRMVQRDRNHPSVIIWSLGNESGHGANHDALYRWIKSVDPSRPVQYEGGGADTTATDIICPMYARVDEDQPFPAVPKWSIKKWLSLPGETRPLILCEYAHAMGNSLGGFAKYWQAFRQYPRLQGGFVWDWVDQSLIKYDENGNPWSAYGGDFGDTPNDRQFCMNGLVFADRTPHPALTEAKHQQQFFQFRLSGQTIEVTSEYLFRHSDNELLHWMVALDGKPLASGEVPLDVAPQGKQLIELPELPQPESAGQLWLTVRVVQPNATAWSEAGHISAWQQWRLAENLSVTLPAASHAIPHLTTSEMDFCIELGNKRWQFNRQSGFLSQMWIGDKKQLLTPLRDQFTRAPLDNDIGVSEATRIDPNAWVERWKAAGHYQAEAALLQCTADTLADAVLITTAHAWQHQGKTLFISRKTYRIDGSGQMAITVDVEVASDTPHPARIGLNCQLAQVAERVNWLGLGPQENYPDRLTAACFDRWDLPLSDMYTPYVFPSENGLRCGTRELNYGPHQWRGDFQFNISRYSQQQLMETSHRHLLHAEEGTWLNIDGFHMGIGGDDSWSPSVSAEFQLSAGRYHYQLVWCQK

`[11CH3]Oc1ccc2cc(-c3cn([C@@H]4O[C@H](CO)[C@H](O)[C@H](O)[C@H]4O)nn3)ccc2c1`: the Drug uptake was 7.2 %ID and 5.7 %ID in the data set with Kidney [1]; 0.6% in the data set with HEK293 [2]; 1 %ID and 1.4 %ID in the data set with Kidney [3]; 0.1 %ID in data set [4]; 1.1 %ID and 0.9 %ID with Stomach [5]; 0.4 %ID and 0.2 %ID in the data set with Stomach [6]. Also, the Drug uptake was 0.4 %ID and 1.2 %ID in [7]; 34.3 %ID in data set [8]; 1.4% in the data set on HEK293 [9]; 7.1 %ID and 3.4 %ID in the data set on Liver [10]; 2.8 %ID in data set [11]; 12.2 %ID in data set [12]. For the same compound, the Drug uptake with Blood [14] is 50.9 %ID and 18.6 %ID; in the data set with Brain it was 0 %ID and 0.2 %ID; in the data set on Liver [15], 12.1 %ID and 25.8 %ID; with Blood [17], 4.2 %ID and 1.6 %ID. In data set [13], this compound showed a logP of 1.4. In addition, the Stability result (in the data set with Plasma; in data set [16]) was “Stable” each time.
As to `[11CH3]Oc1ccc(-c2cn([C@@H]3O[C@H](CO)[C@H](O)[C@H](O)[C@H]3O)nn2)cc1`, the Drug uptake was 16.1 %ID and 19.3 %ID in the data set with Kidney [1]; 4 %ID and 4.4 %ID in the data set on Kidney [3]; 3.1 %ID in [4]; 0.9 %ID and 1.5 %ID with Stomach [5]; 0.9 %ID and 1.4 %ID with Stomach [6]; 0.6 %ID and 1.7 %ID in [7]. Besides, the Drug uptake in [8] was 38.1 %ID; in the data set with HEK293 [9], 0.4%; with Liver [10] it was 13.4 %ID and 6.3 %ID; in [11] it was 47.5 %ID; in [12], 19.6 %ID; in the data set on Brain, 0 %ID and 0.3 %ID. The Drug uptake in the data set on Liver [15] is 18.7 %ID and 8.7 %ID. Moreover, the logP in [13] is -0.1. For the same compound, the Stability result (with Plasma; in data set [16]) was “Stable” in each case.
`COc1ccc(-c2cn([C@@H]3O[C@H](CO)[C@H](O)[C@H](O)[C@H]3O)nn2)cc1`: the results for the Activity in data set [18] and in data set [19] were 40% and 70%, respectively.
Consider `OC[C@H]1O[C@@H](n2cc(-c3ccccc3)nn2)[C@H](O)[C@@H](O)[C@H]1O`, for which the Ki in data set [20] was found to be 330 µM.
